MIC data for 15 molecules are collected here from ChEMBL document CHEMBL1129566 (J Med Chem, 1996).

Broadly, the MIC is the lowest concentration that inhibits growth of the organism. High values mean weaker potency, low ones greater potency.

What all share (type): functional
One experiment concerns Enterobacter cloacae. In words: In vitro minimum inhibitory concentration required to produce antibacterial activity against Enterobacter cloacae 908SSI. The method, boiled down: (§1)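 Two-fold agar dilution on Mueller-Hinton agar. Overnight broth cultures diluted in fresh broth to […]; 10⁴ CFU/spot applied by inoculating apparatus onto plates with graded drug concentrations. Incubated 18 h at 37 °C; MIC taken as the lowest concentration giving complete growth inhibition.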

Experiment [1] has as its system Staphylococcus aureus. In words: In vitro minimum inhibitory concentration required to produce antibacterial activity against Staphylococcus aureus 887MSSA. The method, boiled down:
as §1

The test system of experiment [2] is Staphylococcus aureus. Put plainly: In vitro minimum inhibitory concentration required to produce antibacterial activity against Staphylococcus aureus 743 MRSA. A digest of the protocol:
as §1

Another experiment deals with Pseudomonas aeruginosa. Put plainly: In vitro minimum inhibitory concentration required to produce antibacterial activity against Pseudomonas aeruginosa ATCC 27853. The method, boiled down: as §1
For experiment [3], the system named is Streptococcus pneumoniae. In words: Minimum inhibitory concentration for antibacterial activity against Streptococcus pneumoniae Q19 (pen s). A digest of the protocol:
as §1

Experiment [4] deals with Streptococcus pneumoniae. In words: In vitro minimum inhibitory concentration required to produce antibacterial activity against Streptococcus pneumoniae 1/37(pen r). A digest of the protocol:
as §1

In the next experiment the test system is Enterococcus faecalis. In words: In vitro minimum inhibitory concentration required to produce antibacterial activity against Enterococcus faecalis ATCC 29212. The method, boiled down:
as §1

The next experiment deals with Citrobacter freundii. Put plainly: In vitro minimum inhibitory concentration required to produce antibacterial activity against Citrobacter freundii 902. A digest of the protocol:
as §1

For another experiment, the system named is Escherichia coli. In words: In vitro minimum inhibitory concentration required to produce antibacterial activity against Escherichia coli 25922. The method, boiled down:
as §1

≈ marks a conversion by molar mass, not a printed value. Bounds are passed on as bounds.

Take `COc1cccc(N2CC/C(=C\C3=C(C(=O)O)N4C(=O)[C@@H](NC(=O)/C(=N\O)c5csc(N)n5)[C@H]4SC3)C2=O)c1`: the MIC against Enterobacter cloacae was 1 mg/L (≈ 1.75 µM); against Staphylococcus aureus [1], 1 mg/L (≈ 1.75 µM); in the experiment on Staphylococcus aureus [2], 8 mg/L (≈ 14 µM); against Pseudomonas aeruginosa it was > 32 mg/L; in the experiment with Streptococcus pneumoniae [3], ≤ 0.06 mg/L; against Streptococcus pneumoniae [4], 0.5 mg/L (≈ 0.876 µM). The MIC with Enterococcus faecalis, against Citrobacter freundii and in the experiment on Escherichia coli was 0.5 mg/L (≈ 0.876 µM) each time.

Regarding `Nc1nc(/C(=N/O)C(=O)N[C@@H]2C(=O)N3C(C(=O)O)=C(/C=C4\CCN(CC5CC5)C4=O)CS[C@H]23)cs1`, the MIC in the experiment with Enterobacter cloacae is 0.25 mg/L (≈ 0.482 µM); in the experiment on Staphylococcus aureus [1], 1 mg/L (≈ 1.93 µM); against Staphylococcus aureus [2], 16 mg/L (≈ 30.9 µM); against Pseudomonas aeruginosa, 16 mg/L (≈ 30.9 µM); with Streptococcus pneumoniae [3], 0.03 mg/L (≈ 0.0579 µM); in the experiment on Streptococcus pneumoniae [4], 1 mg/L (≈ 1.93 µM). The minimal inhibitory concentration (MIC) against Enterococcus faecalis amounted to 1 mg/L (≈ 1.93 µM); against Citrobacter freundii, 0.12 mg/L (≈ 0.231 µM); in the experiment on Escherichia coli it was 0.12 mg/L (≈ 0.231 µM).

As for `Nc1nc(/C(=N/O)C(=O)N[C@@H]2C(=O)N3C(C(=O)O)=C(/C=C4\CCNC4=O)CS[C@H]23)cs1`, the MIC was 0.5 mg/L (≈ 1.08 µM) in the experiment on Enterobacter cloacae; 1 mg/L (≈ 2.15 µM) in the experiment on Staphylococcus aureus [1]; 8 mg/L (≈ 17.2 µM) against Staphylococcus aureus [2]; > 16 mg/L against Pseudomonas aeruginosa; 0.06 mg/L (≈ 0.129 µM) in the experiment with Streptococcus pneumoniae [3]; 2 mg/L (≈ 4.31 µM) with Streptococcus pneumoniae [4]. For the same molecule, the MIC against Enterococcus faecalis is 2 mg/L (≈ 4.31 µM); in the experiment on Citrobacter freundii it was 0.5 mg/L (≈ 1.08 µM); against Escherichia coli, ≤ 0.06 mg/L.

Turning to `Nc1nc(/C(=N/O)C(=O)N[C@@H]2C(=O)N3C(C(=O)O)=C(/C=C4\CCN(c5cccnc5)C4=O)CS[C@H]23)cs1`, the minimal inhibitory concentration (MIC) against Enterobacter cloacae was ≤ 0.12 mg/L; against Staphylococcus aureus [1] it was 1 mg/L (≈ 1.85 µM); in the experiment on Staphylococcus aureus [2] it was 8 mg/L (≈ 14.8 µM); with Pseudomonas aeruginosa, 16 mg/L (≈ 29.5 µM); in the experiment with Streptococcus pneumoniae [3], 0.12 mg/L (≈ 0.222 µM); against Streptococcus pneumoniae [4] it was 2 mg/L (≈ 3.69 µM). Besides, the MIC in the experiment on Enterococcus faecalis was 0.5 mg/L (≈ 0.923 µM); in the experiment on Citrobacter freundii, ≤ 0.12 mg/L; against Escherichia coli it was ≤ 0.12 mg/L.

For the molecule `Nc1nc(/C(=N/O)C(=O)N[C@@H]2C(=O)N3C(C(=O)O)=C(/C=C4\CCN(Cc5nn[nH]n5)C4=O)CS[C@H]23)cs1`, the minimal inhibitory concentration (MIC) is 16 mg/L (≈ 29.3 µM) in the experiment with Enterobacter cloacae; 8 mg/L (≈ 14.6 µM) in the experiment on Staphylococcus aureus [1]; 32 mg/L (≈ 58.5 µM) with Staphylococcus aureus [2]; > 32 mg/L with Pseudomonas aeruginosa; 0.12 mg/L (≈ 0.22 µM) against Streptococcus pneumoniae [3]; 2 mg/L (≈ 3.66 µM) against Streptococcus pneumoniae [4]. The values for the minimal inhibitory concentration (MIC) with Enterococcus faecalis, with Citrobacter freundii and in the experiment on Escherichia coli were 16 mg/L (≈ 29.3 µM), 2 mg/L (≈ 3.66 µM) and 0.25 mg/L (≈ 0.457 µM), respectively.

With `Nc1nc(/C(=N/OCCF)C(=O)N[C@@H]2C(=O)N3C(C(=O)O)=C(/C=C4\CCN(CC(F)(F)F)C4=O)CS[C@H]23)cs1`, the minimal inhibitory concentration (MIC) in the experiment with Enterobacter cloacae is 2 mg/L (≈ 3.38 µM); with Staphylococcus aureus [1], 4 mg/L (≈ 6.75 µM); in the experiment on Staphylococcus aureus [2], 16 mg/L (≈ 27 µM); in the experiment with Pseudomonas aeruginosa, 8 mg/L (≈ 13.5 µM); with Streptococcus pneumoniae [3] it was ≤ 0.06 mg/L; against Streptococcus pneumoniae [4], 1 mg/L (≈ 1.69 µM). The minimum inhibitory concentration (MIC) was determined as 32 mg/L (≈ 54 µM) with Enterococcus faecalis, 1 mg/L (≈ 1.69 µM) against Citrobacter freundii and 0.5 mg/L (≈ 0.844 µM) against Escherichia coli.

For `Cc1cc(N2CC/C(=C\C3=C(C(=O)O)N4C(=O)[C@@H](NC(=O)/C(=N\O)c5csc(N)n5)[C@H]4SC3)C2=O)no1`, the MIC against Enterobacter cloacae was 0.5 mg/L (≈ 0.916 µM); against Staphylococcus aureus [1], 1 mg/L (≈ 1.83 µM); against Staphylococcus aureus [2] it was 8 mg/L (≈ 14.7 µM); against Pseudomonas aeruginosa, > 32 mg/L; in the experiment with Streptococcus pneumoniae [3] it was 0.12 mg/L (≈ 0.22 µM); with Streptococcus pneumoniae [4], 2 mg/L (≈ 3.67 µM). Moreover, the MIC in the experiment with Enterococcus faecalis came out at 0.25 mg/L (≈ 0.458 µM); against Citrobacter freundii, 0.12 mg/L (≈ 0.22 µM); against Escherichia coli it was 0.12 mg/L (≈ 0.22 µM).

For `Nc1nc(/C(=N/O)C(=O)N[C@@H]2C(=O)N3C(C(=O)O)=C(/C=C4\CCN(c5cccc([N+](=O)[O-])c5)C4=O)CS[C@H]23)cs1`, the minimum inhibitory concentration (MIC) was 0.25 mg/L (≈ 0.427 µM) against Enterobacter cloacae; 0.5 mg/L (≈ 0.854 µM) in the experiment on Staphylococcus aureus [1]; 4 mg/L (≈ 6.83 µM) in the experiment with Staphylococcus aureus [2]; 16 mg/L (≈ 27.3 µM) in the experiment on Pseudomonas aeruginosa; ≤ 0.06 mg/L in the experiment with Streptococcus pneumoniae [3]; 2 mg/L (≈ 3.42 µM) with Streptococcus pneumoniae [4]. Moreover, the minimum inhibitory concentration (MIC) in the experiment with Enterococcus faecalis, against Citrobacter freundii and with Escherichia coli was 0.12 mg/L (≈ 0.205 µM) throughout.

For `Nc1nc(/C(=N/O)C(=O)N[C@@H]2C(=O)N3C(C(=O)O)=C(/C=C4\CCN(CC(=O)O)C4=O)CS[C@H]23)cs1`, the minimum inhibitory concentration (MIC) in the experiment with Enterobacter cloacae is 8 mg/L (≈ 15.3 µM); against Staphylococcus aureus [1] it was 16 mg/L (≈ 30.6 µM); in the experiment on Staphylococcus aureus [2] it was > 32 mg/L; against Pseudomonas aeruginosa, > 32 mg/L; in the experiment with Streptococcus pneumoniae [3], 0.12 mg/L (≈ 0.23 µM); against Streptococcus pneumoniae [4], 2 mg/L (≈ 3.83 µM). In addition, the minimal inhibitory concentration (MIC) in the experiment with Enterococcus faecalis worked out at 8 mg/L (≈ 15.3 µM); against Citrobacter freundii, 2 mg/L (≈ 3.83 µM); in the experiment on Escherichia coli it was 0.12 mg/L (≈ 0.23 µM).

Take `Nc1nc(/C(=N/O)C(=O)N[C@@H]2C(=O)N3C(C(=O)O)=C(/C=C4\CN(c5ccccc5)C4=O)CS[C@H]23)cs1`: the MIC in the experiment on Enterobacter cloacae was found to be 2 mg/L (≈ 3.8 µM); against Staphylococcus aureus [1] it was 0.5 mg/L (≈ 0.95 µM); against Staphylococcus aureus [2] it was 8 mg/L (≈ 15.2 µM); with Pseudomonas aeruginosa, 16 mg/L (≈ 30.4 µM); against Streptococcus pneumoniae [3], 0.5 mg/L (≈ 0.95 µM); against Streptococcus pneumoniae [4] it was 4 mg/L (≈ 7.6 µM). For the same molecule, the MIC came to 0.25 mg/L (≈ 0.475 µM) in the experiment with Enterococcus faecalis, 1 mg/L (≈ 1.9 µM) against Citrobacter freundii and 1 mg/L (≈ 1.9 µM) with Escherichia coli.

As for `Nc1nc(/C(=N/O)C(=O)N[C@@H]2C(=O)N3C(C(=O)O)=C(/C=C4\CCN(c5ccc(O)c(O)c5)C4=O)CS[C@H]23)cs1`, the MIC with Enterobacter cloacae was 0.25 mg/L (≈ 0.437 µM); against Staphylococcus aureus [1], 2 mg/L (≈ 3.49 µM); in the experiment on Staphylococcus aureus [2] it was 16 mg/L (≈ 27.9 µM); in the experiment with Pseudomonas aeruginosa, 32 mg/L (≈ 55.9 µM); in the experiment on Streptococcus pneumoniae [3], ≤ 0.06 mg/L; against Streptococcus pneumoniae [4], 2 mg/L (≈ 3.49 µM). The minimum inhibitory concentration (MIC) came out at 0.5 mg/L (≈ 0.873 µM) against Enterococcus faecalis, 0.12 mg/L (≈ 0.21 µM) in the experiment on Citrobacter freundii and 0.25 mg/L (≈ 0.437 µM) against Escherichia coli.

Turning to `C#CCN1CC/C(=C\C2=C(C(=O)O)N3C(=O)[C@@H](NC(=O)/C(=N\O)c4csc(N)n4)[C@H]3SC2)C1=O`, the MIC in the experiment with Enterobacter cloacae was 1 mg/L (≈ 1.99 µM); in the experiment with Staphylococcus aureus [1], 1 mg/L (≈ 1.99 µM); in the experiment on Staphylococcus aureus [2], 4 mg/L (≈ 7.96 µM); in the experiment on Pseudomonas aeruginosa, 8 mg/L (≈ 15.9 µM); against Streptococcus pneumoniae [3] it was ≤ 0.06 mg/L; with Streptococcus pneumoniae [4], 2 mg/L (≈ 3.98 µM). In addition, the minimal inhibitory concentration (MIC) was 1 mg/L (≈ 1.99 µM) in the experiment with Enterococcus faecalis, 0.12 mg/L (≈ 0.239 µM) against Citrobacter freundii and ≤ 0.06 mg/L in the experiment with Escherichia coli.

On to `Nc1nc(/C(=N/O)C(=O)N[C@@H]2C(=O)N3C(C(=O)O)=C(/C=C4\CCN(C5CC5)C4=O)CS[C@H]23)cs1`, for which the minimum inhibitory concentration (MIC) with Enterobacter cloacae is 0.12 mg/L (≈ 0.238 µM); with Staphylococcus aureus [1] it was 1 mg/L (≈ 1.98 µM); against Staphylococcus aureus [2], 8 mg/L (≈ 15.9 µM); against Pseudomonas aeruginosa, 8 mg/L (≈ 15.9 µM); with Streptococcus pneumoniae [3], 0.03 mg/L (≈ 0.0595 µM); with Streptococcus pneumoniae [4], 2 mg/L (≈ 3.96 µM). The MIC was 1 mg/L (≈ 1.98 µM) in the experiment with Enterococcus faecalis, 0.12 mg/L (≈ 0.238 µM) with Citrobacter freundii and ≤ 0.06 mg/L in the experiment on Escherichia coli.

For `Nc1nc(/C(=N/O)C(=O)N[C@@H]2C(=O)N3C(C(=O)O)=C(/C=C4/CCN(C5CC5)C4=O)CS[C@H]23)cs1`, the MIC was 1 mg/L (≈ 1.98 µM) with Enterobacter cloacae; 1 mg/L (≈ 1.98 µM) in the experiment with Staphylococcus aureus [1]; 16 mg/L (≈ 31.7 µM) against Staphylococcus aureus [2]; > 32 mg/L in the experiment on Pseudomonas aeruginosa; 0.25 mg/L (≈ 0.495 µM) against Streptococcus pneumoniae [3]; 2 mg/L (≈ 3.96 µM) against Streptococcus pneumoniae [4]. Besides, the MIC against Enterococcus faecalis amounted to 16 mg/L (≈ 31.7 µM); against Citrobacter freundii, 0.5 mg/L (≈ 0.991 µM); against Escherichia coli, 0.5 mg/L (≈ 0.991 µM).

As for `CC(C)CO/N=C(\C(=O)N[C@@H]1C(=O)N2C(C(=O)O)=C(/C=C3\CCN(CC(F)(F)F)C3=O)CS[C@H]12)c1csc(N)n1`, the minimal inhibitory concentration (MIC) against Enterobacter cloacae was 4 mg/L (≈ 6.64 µM); against Staphylococcus aureus [1], 8 mg/L (≈ 13.3 µM); against Staphylococcus aureus [2], 4 mg/L (≈ 6.64 µM); in the experiment on Pseudomonas aeruginosa, 16 mg/L (≈ 26.6 µM); against Streptococcus pneumoniae [3], ≤ 0.06 mg/L; against Streptococcus pneumoniae [4], 1 mg/L (≈ 1.66 µM). For the same molecule, the MIC worked out at 16 mg/L (≈ 26.6 µM) in the experiment with Enterococcus faecalis, 4 mg/L (≈ 6.64 µM) in the experiment with Citrobacter freundii and 2 mg/L (≈ 3.32 µM) against Escherichia coli.
